Laboratory results taken from article PMC7231973 (Neurobiology of Stress, 2019).
Read-outs that look alike come from different tables or passages of the source.

Experiments:
[1] = cited from earlier work
[2] = molecular target: human GABAAR α1β1γ2 (Homo sapiens, UniProt P14867+P18505+P18507); test: Voltage-clamp, modulation of GABA EC10 response in Xenopus laevis oocytes; format: cell-based; conditions: maximum modulation of the GABA EC10 response, mean ± S.E.M. (n = 3)
Method in brief: (§1)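 Human GABAAR subtypes expressed in Xenopus laevis oocytes. The GABA EC10 (the concentration giving 10% of the maximal GABA response) was determined for each oocyte. Test compound was pre-applied for 30 s, then co-applied with EC10 GABA. Response = (I GABA EC10 + modulator / I GABA EC10) × 100, where I = current. Concentration-effect data were fitted to a four-parameter logistic equation.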

[3] = rodents; ref Irwin et al., 2015; cited from earlier work
[4] = molecular target: human GABAAR α4β3δ (Homo sapiens, UniProt O14764+P28472+P48169); test: Voltage-clamp, modulation of GABA EC10 response in Xenopus laevis oocytes; format: cell-based; conditions: maximum modulation of the GABA EC10 response, mean ± S.E.M. (n = 3)
Method in brief: as §1

[5] = molecular target: T1, human GABAAR α2β1γ2 (Homo sapiens, UniProt P18505+P18507+P47869); test: Voltage-clamp, modulation of GABA EC10 response in Xenopus laevis oocytes; format: cell-based; conditions: maximum modulation of the GABA EC10 response, mean ± S.E.M. (n = 3)
[6] = molecular target: human GABAAR α2β2γ2 (Homo sapiens, UniProt P18507+P47869+P47870); test: as above; format: cell-based; conditions: maximum modulation of the GABA EC10 response, mean ± S.E.M. (n = 3)
[7] = molecular target: human GABAAR α1β2γ2 (Homo sapiens, UniProt P14867+P18507+P47870); test: Voltage-clamp, modulation of GABA EC10 response in Xenopus laevis oocytes; format: cell-based; conditions: maximum modulation of the GABA EC10 response, mean ± S.E.M. (n = 3)
Method in brief: as §1

[8] = tested on: synaptic GABAARs; conditions: ref Wafford et al., 2009; Jensen et al., 2013; cited from earlier work
[9] = molecular target: T1, human GABAAR α2β1γ2; conditions: value marked #, ref Hogenkamp et al. (2014) and Carter et al. (1997); cited from earlier work
[10] = tested on: hippocampal DGGNs; conditions: ref Modgil et al., 2017, cited from earlier work
[11] = tested on: acute migraine; conditions: in vivo; cited from earlier work
[12] = tested on: PPD; conditions: cited from earlier work
[13] = tested on: GABAARs; conditions: ref Parakala et al., 2019; cited from earlier work
[14] = molecular target: extrasynaptic (α4β2δ) GABAARs (Mus musculus, UniProt P22933+P63137+Q9D6F4); test: Tonic current; format: cell-based; conditions: 1 μM; VB neuron of P21 mouse; reversed by bicuculline 20 μM
Method in brief: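 Holding current was taken from the same −70 mV VB neuron recordings in P21 mouse horizontal slices. All-points histograms of holding current were compared under control, after test compound (1 μM), and after co-application of bicuculline (20 μM).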

[15] = molecular target: synaptic (α1β2γ2) GABAARs (Mus musculus, UniProt P22723+P62812+P63137); test: mIPSCs recorded from thalamic VB neurons in horizontal slice; format: cell-based; conditions: 1 μM, 10 min; VB neuron of P21 mouse, −70 mV
Method in brief: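 GABAAR mIPSCs were recorded at −70 mV from thalamic VB neurons in horizontal slices from P21 mice. Recordings were made under control conditions and after 10 min of test compound at 1 μM. mIPSC decay was examined.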

[16] = tested on: patients with moderate to severe major depressive disorder; conditions: oral treatment for 14 days; ref Gunduz-Bruce et al., 2019; cited from earlier work
[17] = tested on: rodent seizure models; conditions: ref Hogenkamp et al., 2014; cited from earlier work
[18] = tested on: GABAARs; conditions: ref Harrison and Simmonds, 1984; cited from earlier work
[19] = ref Harrison and Simmonds, 1984; cited from earlier work
[20] = tested on: humans; conditions: 500 mg intravenously (iv.); ref Merryman et al., 1954; cited from earlier work
[21] = tested on: traumatic brain injury; conditions: ref Wright et al., 2014, Skolnick et al.; cited from earlier work

T1 sequence (P47869 29-451): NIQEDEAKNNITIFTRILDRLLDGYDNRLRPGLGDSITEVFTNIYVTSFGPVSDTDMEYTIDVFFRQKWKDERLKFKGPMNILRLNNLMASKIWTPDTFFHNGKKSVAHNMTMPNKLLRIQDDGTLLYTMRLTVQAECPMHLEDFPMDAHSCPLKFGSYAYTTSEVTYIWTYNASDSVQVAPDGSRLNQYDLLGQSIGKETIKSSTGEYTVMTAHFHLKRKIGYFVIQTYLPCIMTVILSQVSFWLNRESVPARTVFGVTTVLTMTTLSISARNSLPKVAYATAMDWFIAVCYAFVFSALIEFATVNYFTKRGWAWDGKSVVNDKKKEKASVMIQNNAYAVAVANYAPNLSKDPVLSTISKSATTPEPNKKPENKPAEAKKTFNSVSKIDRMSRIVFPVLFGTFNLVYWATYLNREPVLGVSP
T1 sequence (P18505 26-474): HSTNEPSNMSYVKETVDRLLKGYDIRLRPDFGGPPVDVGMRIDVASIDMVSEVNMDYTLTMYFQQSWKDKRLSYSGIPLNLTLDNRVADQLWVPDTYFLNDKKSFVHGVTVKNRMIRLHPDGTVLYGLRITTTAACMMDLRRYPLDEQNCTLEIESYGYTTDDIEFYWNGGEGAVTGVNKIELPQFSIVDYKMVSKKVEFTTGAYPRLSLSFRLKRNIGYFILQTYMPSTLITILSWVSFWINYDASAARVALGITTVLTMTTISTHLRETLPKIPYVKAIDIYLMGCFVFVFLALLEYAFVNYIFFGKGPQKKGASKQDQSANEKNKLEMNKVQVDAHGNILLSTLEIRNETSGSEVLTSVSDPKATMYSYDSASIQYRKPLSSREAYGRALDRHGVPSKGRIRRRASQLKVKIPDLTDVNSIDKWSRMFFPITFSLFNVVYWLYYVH
T1 sequence (P18507 40-475): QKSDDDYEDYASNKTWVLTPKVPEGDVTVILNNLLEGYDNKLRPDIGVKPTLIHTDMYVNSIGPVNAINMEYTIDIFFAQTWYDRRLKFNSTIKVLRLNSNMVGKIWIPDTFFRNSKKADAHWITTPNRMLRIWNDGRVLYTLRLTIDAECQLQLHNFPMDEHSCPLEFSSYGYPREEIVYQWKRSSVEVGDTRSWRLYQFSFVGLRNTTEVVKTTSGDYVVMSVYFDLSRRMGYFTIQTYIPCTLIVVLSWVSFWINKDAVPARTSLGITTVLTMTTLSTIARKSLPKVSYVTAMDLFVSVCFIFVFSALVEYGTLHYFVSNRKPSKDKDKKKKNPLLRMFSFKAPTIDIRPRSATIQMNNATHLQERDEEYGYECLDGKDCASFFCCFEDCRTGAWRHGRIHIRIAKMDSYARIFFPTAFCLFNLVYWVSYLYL
Sequence of human GABAAR α2β2γ2 (P47869 29-451): as the sequence (P47869 29-451) above
Sequence of human GABAAR α2β2γ2 (P47870 26-512): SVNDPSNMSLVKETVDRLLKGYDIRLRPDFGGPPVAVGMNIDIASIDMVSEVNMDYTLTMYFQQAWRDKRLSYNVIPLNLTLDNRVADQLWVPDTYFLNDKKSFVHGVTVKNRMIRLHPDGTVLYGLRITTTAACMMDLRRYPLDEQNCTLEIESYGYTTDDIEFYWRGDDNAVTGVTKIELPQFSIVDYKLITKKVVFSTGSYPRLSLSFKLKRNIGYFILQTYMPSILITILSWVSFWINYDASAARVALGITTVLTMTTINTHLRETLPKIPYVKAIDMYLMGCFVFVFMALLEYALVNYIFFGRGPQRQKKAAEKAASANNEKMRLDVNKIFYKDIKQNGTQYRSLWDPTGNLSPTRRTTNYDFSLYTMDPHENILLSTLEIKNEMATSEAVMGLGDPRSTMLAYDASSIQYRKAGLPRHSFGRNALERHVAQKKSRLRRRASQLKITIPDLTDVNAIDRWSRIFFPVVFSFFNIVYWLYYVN
Sequence of human GABAAR α2β2γ2 (P18507 40-475): as the sequence (P18507 40-475) above
Sequence of human GABAAR α4β3δ (P48169 36-554): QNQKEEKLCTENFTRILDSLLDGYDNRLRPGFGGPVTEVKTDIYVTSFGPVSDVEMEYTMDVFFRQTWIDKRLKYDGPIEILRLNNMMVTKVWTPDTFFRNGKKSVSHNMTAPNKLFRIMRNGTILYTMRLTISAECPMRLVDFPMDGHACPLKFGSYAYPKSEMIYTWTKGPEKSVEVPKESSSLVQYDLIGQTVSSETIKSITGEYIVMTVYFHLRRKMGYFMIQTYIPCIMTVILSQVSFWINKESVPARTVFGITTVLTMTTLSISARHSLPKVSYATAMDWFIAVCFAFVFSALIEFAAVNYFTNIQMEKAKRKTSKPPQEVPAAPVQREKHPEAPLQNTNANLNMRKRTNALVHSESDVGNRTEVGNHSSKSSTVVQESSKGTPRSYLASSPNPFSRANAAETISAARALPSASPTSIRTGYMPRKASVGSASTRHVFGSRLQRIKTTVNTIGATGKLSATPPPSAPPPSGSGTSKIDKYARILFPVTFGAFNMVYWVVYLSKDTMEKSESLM
Sequence of human GABAAR α4β3δ (P28472 26-473): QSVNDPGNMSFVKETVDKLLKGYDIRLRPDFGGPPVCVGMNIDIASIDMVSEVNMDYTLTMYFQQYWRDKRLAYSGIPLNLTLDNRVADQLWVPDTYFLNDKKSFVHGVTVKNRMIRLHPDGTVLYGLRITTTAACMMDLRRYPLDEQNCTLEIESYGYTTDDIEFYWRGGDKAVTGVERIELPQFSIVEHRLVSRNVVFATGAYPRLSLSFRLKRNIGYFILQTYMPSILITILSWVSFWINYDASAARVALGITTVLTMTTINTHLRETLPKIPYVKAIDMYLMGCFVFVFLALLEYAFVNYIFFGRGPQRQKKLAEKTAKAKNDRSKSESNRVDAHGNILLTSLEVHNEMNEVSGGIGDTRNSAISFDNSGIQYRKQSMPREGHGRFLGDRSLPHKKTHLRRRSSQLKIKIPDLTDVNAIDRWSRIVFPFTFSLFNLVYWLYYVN
Sequence of human GABAAR α4β3δ (O14764 25-452): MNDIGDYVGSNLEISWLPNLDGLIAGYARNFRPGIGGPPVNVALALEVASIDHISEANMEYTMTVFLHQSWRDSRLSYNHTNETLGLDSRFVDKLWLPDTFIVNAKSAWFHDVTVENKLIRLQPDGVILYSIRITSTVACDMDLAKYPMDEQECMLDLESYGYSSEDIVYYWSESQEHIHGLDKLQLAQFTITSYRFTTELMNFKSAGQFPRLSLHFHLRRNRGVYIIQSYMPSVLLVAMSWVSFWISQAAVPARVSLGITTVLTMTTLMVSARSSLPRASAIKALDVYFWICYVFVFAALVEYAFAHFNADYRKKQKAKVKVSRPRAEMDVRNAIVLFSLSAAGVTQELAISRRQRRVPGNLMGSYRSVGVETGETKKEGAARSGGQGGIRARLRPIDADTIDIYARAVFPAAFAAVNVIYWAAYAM
Sequence of human GABAAR α1β1γ2 (P14867 28-456): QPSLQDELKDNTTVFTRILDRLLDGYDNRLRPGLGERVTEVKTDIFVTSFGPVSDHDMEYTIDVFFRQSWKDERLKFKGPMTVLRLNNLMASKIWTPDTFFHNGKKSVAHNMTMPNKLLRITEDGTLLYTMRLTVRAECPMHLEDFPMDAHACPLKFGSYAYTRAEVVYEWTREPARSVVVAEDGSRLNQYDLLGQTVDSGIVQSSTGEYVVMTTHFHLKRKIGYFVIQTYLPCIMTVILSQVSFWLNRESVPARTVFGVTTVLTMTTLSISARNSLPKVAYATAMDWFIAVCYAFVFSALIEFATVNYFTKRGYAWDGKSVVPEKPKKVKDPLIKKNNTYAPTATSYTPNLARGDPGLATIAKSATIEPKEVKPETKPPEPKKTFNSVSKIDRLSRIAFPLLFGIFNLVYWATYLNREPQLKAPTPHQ
Sequence of human GABAAR α1β1γ2 (P18505 26-474): as the sequence (P18505 26-474) above
Sequence of human GABAAR α1β1γ2 (P18507 40-475): as the sequence (P18507 40-475) above
Sequence of human GABAAR α1β2γ2 (P14867 28-456): as the sequence (P14867 28-456) above
Sequence of human GABAAR α1β2γ2 (P47870 26-512): as the sequence (P47870 26-512) above
Sequence of human GABAAR α1β2γ2 (P18507 40-475): as the sequence (P18507 40-475) above
Sequence of synaptic (α1β2γ2) GABAARs (P62812 28-455): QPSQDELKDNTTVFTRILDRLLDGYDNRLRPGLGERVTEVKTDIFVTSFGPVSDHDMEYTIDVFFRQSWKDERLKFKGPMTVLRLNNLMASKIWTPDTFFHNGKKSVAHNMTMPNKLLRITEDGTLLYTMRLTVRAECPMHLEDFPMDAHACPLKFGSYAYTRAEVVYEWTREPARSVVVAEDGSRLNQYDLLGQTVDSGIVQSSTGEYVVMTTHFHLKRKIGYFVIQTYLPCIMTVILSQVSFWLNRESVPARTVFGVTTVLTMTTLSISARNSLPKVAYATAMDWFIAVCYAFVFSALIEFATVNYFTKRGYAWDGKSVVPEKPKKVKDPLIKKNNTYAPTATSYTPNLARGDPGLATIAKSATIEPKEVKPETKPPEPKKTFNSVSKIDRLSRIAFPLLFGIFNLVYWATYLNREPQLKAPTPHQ
Sequence of synaptic (α1β2γ2) GABAARs (P63137 25-512 limits assumed): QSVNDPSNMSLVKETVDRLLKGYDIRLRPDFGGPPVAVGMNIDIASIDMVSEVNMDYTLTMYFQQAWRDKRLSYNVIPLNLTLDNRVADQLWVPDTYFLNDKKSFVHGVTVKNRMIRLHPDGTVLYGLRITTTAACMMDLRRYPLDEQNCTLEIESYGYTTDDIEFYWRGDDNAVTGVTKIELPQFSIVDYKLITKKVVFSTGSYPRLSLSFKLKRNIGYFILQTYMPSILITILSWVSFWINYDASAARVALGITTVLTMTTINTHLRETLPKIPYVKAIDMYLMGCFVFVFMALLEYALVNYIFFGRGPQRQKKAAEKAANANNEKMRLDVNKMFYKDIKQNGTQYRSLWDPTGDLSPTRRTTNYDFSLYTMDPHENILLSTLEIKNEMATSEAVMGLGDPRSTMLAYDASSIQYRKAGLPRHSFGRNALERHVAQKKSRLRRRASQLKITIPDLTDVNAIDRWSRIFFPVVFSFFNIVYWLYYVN
Sequence of synaptic (α1β2γ2) GABAARs (P22723 39-474): as the sequence (P18507 40-475) above

CCOC(=O)Nc1ccc(NCc2c(C)cc(C)cc2C)cc1N [AA29504]
ratio of brain to plasma levels ([1]; ref Hoestgaard-Jensen et al., 2010): favorable ratio of brain to plasma levels

CC(=O)[C@H]1CC[C@H]2[C@@H]3CC[C@H]4C[C@H](O)CC[C@]4(C)[C@H]3CC[C@]12C [AlloP, 5α-pregnan-3α-ol-20-one]
Max Mod ± SEM [2]: 817 ± 62 % control
brain concentration relative to that in plasma [3]: 3 ×
Max Mod ± SEM [4]: 1401 ± 88 % control
Max Mod ± SEM [5]: 878 ± 211 % control
Max Mod ± SEM [6]: 485 ± 257 % control
Max Mod ± SEM [7]: 909 ± 68 % control

O=C(Nc1c(-c2cccs2)nc2ccccn12)c1ccc(Cl)cc1 [DS2]
CNS penetration ([1]; ref Wafford et al., 2009, Jensen et al., 2013): poor CNS penetration
activity on synaptic GABAARs [8]: no activity

CC(=O)[C@H]1CC[C@H]2[C@@H]3CC[C@H]4C[C@](C)(O)CC[C@]4(C)[C@H]3CC[C@]12C [Ganaxolone, 3alpha-hydroxy-3beta-methyl-5alpha-pregnan-20-one]
Max Mod ± SEM [2]: 1006 ± 241 % control
Max Mod ± SEM [9]: 700 ± 50^# % control
sustained enhancement of tonic conductance ([10]; in contrast to allopregnanolone): did not produce a sustained enhancement
acute effect on tonic current [10]: acutely increased the tonic current
outcome in phase II trials, acute migraine [11]: failed to demonstrate efficacy
Max Mod ± SEM [4]: 1710 ± 534 % control
Max Mod ± SEM [6]: 646 ± 254 % control
outcome in PPD, preliminary findings ([12]; oral (p.o) dose of 1175 mg once per day for 28 days, ref trade press): not meeting primary endpoints
Max Mod ± SEM [7]: 1151 ± 367 % control

C=C[C@]12CCC(=O)C=C1CC[C@H]1[C@@H]3CC[C@H](C(C)=O)[C@@]3(C)CC[C@@H]12 [ORG OD 02-0]
direct interaction with GABAARs [13]: no direct interaction with GABAARs

C[C@@]1(O)CC[C@H]2[C@H](CC[C@@H]3[C@@H]2CC[C@]2(C)[C@@H](C(=O)Cn4cc(C#N)cn4)CC[C@@H]32)C1 [SAGE-217, 3alpha-Hydroxy-3beta-methyl-21-(4-cyano-1H-pyrazol-1’-yl)-19-nor-5beta-pregnan-20-one]
Max Mod ± SEM [2]: 488 ± 33 % control
tonic current [14]: enhance the tonic current
duration of miniature inhibitory postsynaptic currents (mIPSCs) [15]: greatly prolong
Max Mod ± SEM [4]: 783 ± 122 % control
depressive symptoms [16]: effective in reducing depressive symptoms
main side effects [16]: dizziness and somnolence/sedation
Max Mod ± SEM [5]: 851 ± 93 % control
Max Mod ± SEM [6]: 1355 ± 173 % control
outcome of phase II study ([12]; 30 mg p.o. once a day for 14 days, reported by Sage): positive results
Max Mod ± SEM [7]: 823 ± 353 % control

C[C@@]1(O)CC[C@@]2(C)[C@@H](CC[C@@H]3[C@@H]2CC[C@]2(C)[C@@H](c4cc(CO)on4)CC[C@@H]32)C1 [UCI-50027, 3-[3α-hydroxy-3β-methyl-5α-androstan-17β-yl]-5-(hydroxymethyl)isoxazole]
Max Mod ± SEM [2]: 472 ± 84 % control
anticonvulsant/anxiolytic therapeutic index [17]: greater anticonvulsant/anxiolytic therapeutic index than ganaxolone
Max Mod ± SEM [4]: 919 ± 229 % control
Max Mod ± SEM [5]: 277 ± 47 % control
Max Mod ± SEM [6]: 595 ± 176 % control
Max Mod ± SEM [7]: 587 ± 91 % control

CC(=O)[C@H]1CC[C@H]2[C@@H]3CC[C@H]4C[C@@H](O)CC[C@]4(C)[C@H]3C(=O)C[C@]12C [betaxalone]
effect on GABAARs [18]: no effect
behavioural effect [19]: behaviourally inert

CC(=O)[C@H]1CC[C@H]2[C@@H]3CCC4=CC(=O)CC[C@]4(C)[C@H]3CC[C@]12C [progesterone]
effect in humans [20]: anesthetic effect
outcome in phase III trials, moderate to severe traumatic brain injury [21]: failed to meet primary criteria
